According to ChEMBL document CHEMBL2086318, “Synthesis and in vitro antimycobacterial activity of 2-methoxybenzanilides and their thioxo analogues” (Eur J Med Chem, 2012):
Values after ≈ are worked out from the molar mass of the structure shown.

How the values were obtained:
Assay type in all cases: functional
[1] = system: Mycobacterium tuberculosis; assay: Antimycobacterial activity against Mycobacterium tuberculosis My 331/88 after 14 days by micromethod; conditions: My 331/88, 336 h
How it was run: (§1)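 MIC by micromethod at 37 °C, read after 14 and 21 days. Inocula were M. tuberculosis My 331/88 at 10^-3 dilution and M. avium My 330/88 at 10^-5 dilution. Compounds added in DMSO across 1000, 500, 250, 125, 62.5, 32, 16, 8, 4, 2, 1 and 0.5; isoniazid standard in sterile water. MIC taken as the lowest concentration inhibiting growth.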

[2] = system: Mycobacterium kansasii; assay: Antimycobacterial activity against Mycobacterium kansasii My 6509/96 clinical isolate after 7 days by micromethod; conditions: My 6509/96, 168 h
[3] = system: Mycobacterium avium; assay: Antimycobacterial activity against Mycobacterium avium My 330/88 after 21 days by micromethod; conditions: My 330/88, 504 h
[4] = system: Mycobacterium avium; assay: Antimycobacterial activity against Mycobacterium avium My 330/88 after 14 days by micromethod; conditions: My 330/88, 336 h
[5] = system: Mycobacterium kansasii; assay: Antimycobacterial activity against Mycobacterium kansasii My 6509/96 clinical isolate after 21 days by micromethod; conditions: My 6509/96, 504 h
[6] = system: Mycobacterium kansasii; assay: Antimycobacterial activity against Mycobacterium kansasii My 235/80 after 14 days by micromethod; conditions: My 235/80, 336 h
[7] = system: Mycobacterium kansasii; assay: Antimycobacterial activity against Mycobacterium kansasii My 235/80 after 21 days by micromethod; conditions: My 235/80, 504 h
[8] = system: Mycobacterium kansasii; assay: Antimycobacterial activity against Mycobacterium kansasii My 235/80 after 7 days by micromethod; conditions: My 235/80, 168 h
[9] = system: Mycobacterium tuberculosis; assay: Antimycobacterial activity against Mycobacterium tuberculosis My 331/88 after 21 days by micromethod; conditions: My 331/88, 504 h; how it was run: as §1
[10] = system: Mycobacterium kansasii; assay: Antimycobacterial activity against Mycobacterium kansasii My 6509/96 clinical isolate after 14 days by micromethod; conditions: My 6509/96, 336 h

## COc1ccc(Cl)cc1C(=S)Nc1ccc(Cl)cc1
[1]
  MIC: 16 µM (≈ 5 µg/mL)
[2]
  MIC: 16 µM (≈ 5 µg/mL)
[3]
  MIC: 32 µM (≈ 9.99 µg/mL)
[4]
  MIC: 32 µM (≈ 9.99 µg/mL)
[5]
  MIC: 32 µM (≈ 9.99 µg/mL)
[6]
  MIC: 32 µM (≈ 9.99 µg/mL)
[7]
  MIC: 62.5 µM (≈ 19.5 µg/mL)
[8]
  MIC: 8 µM (≈ 2.5 µg/mL)
[9]
  MIC: 16 µM (≈ 5 µg/mL)
[10]
  MIC: 16 µM (≈ 5 µg/mL)

## COc1ccc(Cl)cc1C(=O)Nc1cccc(Br)c1
[1]
  MIC: 125 µM (≈ 42.6 µg/mL)
[2]
  MIC: 62.5 µM (≈ 21.3 µg/mL)
[3]
  MIC: 62.5 µM (≈ 21.3 µg/mL)
[4]
  MIC: 62.5 µM (≈ 21.3 µg/mL)
[5]
  MIC: 62.5 µM (≈ 21.3 µg/mL)
[6]
  MIC: 62.5 µM (≈ 21.3 µg/mL)
[7]
  MIC: 62.5 µM (≈ 21.3 µg/mL)
[8]
  MIC: 62.5 µM (≈ 21.3 µg/mL)
[9]
  MIC: 125 µM (≈ 42.6 µg/mL)
[10]
  MIC: 62.5 µM (≈ 21.3 µg/mL)

## COc1ccc(Cl)cc1C(=S)Nc1cccc([N+](=O)[O-])c1
[1]
  MIC: 250 µM (≈ 80.7 µg/mL)
[2]
  MIC: 62.5 µM (≈ 20.2 µg/mL)
[3]
  MIC: 250 µM (≈ 80.7 µg/mL)
[4]
  MIC: 250 µM (≈ 80.7 µg/mL)
[5]
  MIC: 250 µM (≈ 80.7 µg/mL)
[6]
  MIC: 250 µM (≈ 80.7 µg/mL)
[7]
  MIC: 250 µM (≈ 80.7 µg/mL)
[8]
  MIC: 62.5 µM (≈ 20.2 µg/mL)
[9]
  MIC: 250 µM (≈ 80.7 µg/mL)
[10]
  MIC: 250 µM (≈ 80.7 µg/mL)

## COc1ccc(Cl)cc1C(=S)Nc1ccc(Br)cc1
[1]
  MIC: 16 µM (≈ 5.71 µg/mL)
[2]
  MIC: 16 µM (≈ 5.71 µg/mL)
[3]
  MIC: 16 µM (≈ 5.71 µg/mL)
[4]
  MIC: 16 µM (≈ 5.71 µg/mL)
[5]
  MIC: 32 µM (≈ 11.4 µg/mL)
[6]
  MIC: 250 µM (≈ 89.2 µg/mL)
[7]
  MIC: 250 µM (≈ 89.2 µg/mL)
[8]
  MIC: 62.5 µM (≈ 22.3 µg/mL)
[9]
  MIC: 16 µM (≈ 5.71 µg/mL)
[10]
  MIC: 32 µM (≈ 11.4 µg/mL)

## COc1ccc(Cl)cc1C(=O)Nc1ccc(Cl)c(Cl)c1
[1]
  MIC: 125 µM (≈ 41.3 µg/mL)
[2]
  MIC: 62.5 µM (≈ 20.7 µg/mL)
[3]
  MIC: 250 µM (≈ 82.6 µg/mL)
[4]
  MIC: 250 µM (≈ 82.6 µg/mL)
[5]
  MIC: 125 µM (≈ 41.3 µg/mL)
[6]
  MIC: 250 µM (≈ 82.6 µg/mL)
[7]
  MIC: 250 µM (≈ 82.6 µg/mL)
[8]
  MIC: 62.5 µM (≈ 20.7 µg/mL)
[9]
  MIC: 125 µM (≈ 41.3 µg/mL)
[10]
  MIC: 125 µM (≈ 41.3 µg/mL)

## COc1cc(Cl)ccc1C(=S)Nc1cccc(Br)c1
[1]
  MIC: 32 µM (≈ 11.4 µg/mL)
[2]
  MIC: 125 µM (≈ 44.6 µg/mL)
[3]
  MIC: 125 µM (≈ 44.6 µg/mL)
[4]
  MIC: 125 µM (≈ 44.6 µg/mL)
[5]
  MIC: 125 µM (≈ 44.6 µg/mL)
[6]
  MIC: 125 µM (≈ 44.6 µg/mL)
[7]
  MIC: 125 µM (≈ 44.6 µg/mL)
[8]
  MIC: 125 µM (≈ 44.6 µg/mL)
[9]
  MIC: 32 µM (≈ 11.4 µg/mL)
[10]
  MIC: 125 µM (≈ 44.6 µg/mL)

## COc1cc(Cl)ccc1C(=S)Nc1ccc(C(F)(F)F)cc1
[1]
  MIC: 8 µM (≈ 2.77 µg/mL)
[2]
  MIC: 8 µM (≈ 2.77 µg/mL)
[3]
  MIC: 32 µM (≈ 11.1 µg/mL)
[4]
  MIC: 32 µM (≈ 11.1 µg/mL)
[5]
  MIC: 32 µM (≈ 11.1 µg/mL)
[6]
  MIC: 32 µM (≈ 11.1 µg/mL)
[7]
  MIC: 62.5 µM (≈ 21.6 µg/mL)
[8]
  MIC: 16 µM (≈ 5.53 µg/mL)
[9]
  MIC: 16 µM (≈ 5.53 µg/mL)
[10]
  MIC: 32 µM (≈ 11.1 µg/mL)

## NNC(=O)c1ccncc1 [ISONIAZID]
[1]
  MIC: 0.5 µM (≈ 0.0686 µg/mL)
[2]
  MIC: 4 µM (≈ 0.549 µg/mL)
[3]
  MIC: 250 µM (≈ 34.3 µg/mL)
[4]
  MIC: 200 µM (≈ 27.4 µg/mL)
[5]
  MIC: 4 µM (≈ 0.549 µg/mL)
[6]
  MIC: 200 µM (≈ 27.4 µg/mL)
[7]
  MIC: 250 µM (≈ 34.3 µg/mL)
[8]
  MIC: > 250 µM
[9]
  MIC: 0.5 µM (≈ 0.0686 µg/mL)
[10]
  MIC: 4 µM (≈ 0.549 µg/mL)

## O=C(Nc1ccc(Cl)c(Cl)c1)c1ccc(Cl)cc1O
[1]
  MIC: 4 µM (≈ 1.27 µg/mL)
[3]
  MIC: 16 µM (≈ 5.07 µg/mL)
[4]
  MIC: 16 µM (≈ 5.07 µg/mL)
[6]
  MIC: 8 µM (≈ 2.53 µg/mL)
[7]
  MIC: 8 µM (≈ 2.53 µg/mL)
[9]
  MIC: 4 µM (≈ 1.27 µg/mL)

## COc1ccc(Cl)cc1C(=S)Nc1cccc(Cl)c1
[1]
  MIC: 16 µM (≈ 5 µg/mL)
[2]
  MIC: 16 µM (≈ 5 µg/mL)
[3]
  MIC: 32 µM (≈ 9.99 µg/mL)
[4]
  MIC: 32 µM (≈ 9.99 µg/mL)
[5]
  MIC: 32 µM (≈ 9.99 µg/mL)
[6]
  MIC: 16 µM (≈ 5 µg/mL)
[7]
  MIC: 16 µM (≈ 5 µg/mL)
[8]
  MIC: 8 µM (≈ 2.5 µg/mL)
[9]
  MIC: 16 µM (≈ 5 µg/mL)
[10]
  MIC: 16 µM (≈ 5 µg/mL)

## O=C(Nc1ccc(Br)cc1)c1cc(Cl)ccc1O
[1]
  MIC: 8 µM (≈ 2.61 µg/mL)
[3]
  MIC: 8 µM (≈ 2.61 µg/mL)
[4]
  MIC: 8 µM (≈ 2.61 µg/mL)
[6]
  MIC: 4 µM (≈ 1.31 µg/mL)
[7]
  MIC: 4 µM (≈ 1.31 µg/mL)
[9]
  MIC: 16 µM (≈ 5.23 µg/mL)

## O=C(Nc1ccc(Br)cc1)c1ccc(Cl)cc1O
[1]
  MIC: 4 µM (≈ 1.31 µg/mL)
[3]
  MIC: 16 µM (≈ 5.23 µg/mL)
[4]
  MIC: 16 µM (≈ 5.23 µg/mL)
[6]
  MIC: 4 µM (≈ 1.31 µg/mL)
[7]
  MIC: 4 µM (≈ 1.31 µg/mL)
[9]
  MIC: 4 µM (≈ 1.31 µg/mL)

## COc1cc(Cl)ccc1C(=O)Nc1ccc(C(F)(F)F)cc1
[1]
  MIC: 125 µM (≈ 41.2 µg/mL)
[2]
  MIC: 32 µM (≈ 10.6 µg/mL)
[3]
  MIC: 125 µM (≈ 41.2 µg/mL)
[4]
  MIC: 62.5 µM (≈ 20.6 µg/mL)
[5]
  MIC: 125 µM (≈ 41.2 µg/mL)
[6]
  MIC: 125 µM (≈ 41.2 µg/mL)
[7]
  MIC: 125 µM (≈ 41.2 µg/mL)
[8]
  MIC: 125 µM (≈ 41.2 µg/mL)
[9]
  MIC: 125 µM (≈ 41.2 µg/mL)
[10]
  MIC: 125 µM (≈ 41.2 µg/mL)

## O=C(Nc1ccc(C(F)(F)F)cc1)c1ccc(Cl)cc1O
[1]
  MIC: 4 µM (≈ 1.26 µg/mL)
[3]
  MIC: 8 µM (≈ 2.53 µg/mL)
[4]
  MIC: 8 µM (≈ 2.53 µg/mL)
[6]
  MIC: 4 µM (≈ 1.26 µg/mL)
[7]
  MIC: 4 µM (≈ 1.26 µg/mL)
[9]
  MIC: 4 µM (≈ 1.26 µg/mL)

## O=C(Nc1ccc(C(F)(F)F)cc1)c1cc(Cl)ccc1O
[1]
  MIC: 2 µM (≈ 0.631 µg/mL)
[3]
  MIC: 8 µM (≈ 2.53 µg/mL)
[4]
  MIC: 8 µM (≈ 2.53 µg/mL)
[6]
  MIC: 1 µM (≈ 0.316 µg/mL)
[7]
  MIC: 1 µM (≈ 0.316 µg/mL)
[9]
  MIC: 2 µM (≈ 0.631 µg/mL)

## O=C(Nc1cccc(Cl)c1)c1cc(Cl)ccc1O
[1]
  MIC: 4 µM (≈ 1.13 µg/mL)
[3]
  MIC: 16 µM (≈ 4.51 µg/mL)
[4]
  MIC: 8 µM (≈ 2.26 µg/mL)
[6]
  MIC: 4 µM (≈ 1.13 µg/mL)
[7]
  MIC: 8 µM (≈ 2.26 µg/mL)
[9]
  MIC: 8 µM (≈ 2.26 µg/mL)

## O=C(Nc1cccc([N+](=O)[O-])c1)c1cc(Cl)ccc1O
[1]
  MIC: 8 µM (≈ 2.34 µg/mL)
[3]
  MIC: 16 µM (≈ 4.68 µg/mL)
[4]
  MIC: 16 µM (≈ 4.68 µg/mL)
[6]
  MIC: 8 µM (≈ 2.34 µg/mL)
[7]
  MIC: 8 µM (≈ 2.34 µg/mL)
[9]
  MIC: 8 µM (≈ 2.34 µg/mL)

## O=C(Nc1cccc(Cl)c1)c1ccc(Cl)cc1O
[1]
  MIC: 4 µM (≈ 1.13 µg/mL)
[3]
  MIC: 16 µM (≈ 4.51 µg/mL)
[4]
  MIC: 16 µM (≈ 4.51 µg/mL)
[6]
  MIC: 4 µM (≈ 1.13 µg/mL)
[7]
  MIC: 8 µM (≈ 2.26 µg/mL)
[9]
  MIC: 4 µM (≈ 1.13 µg/mL)
